Screens deposited in PubChem BioAssay by The Scripps Research Institute Molecular Screening Center.
Only some compounds are listed: those with a hit (about 2% of all), similar ones and a draw of the others.
TCR-CD3 inh – inhibitors of human TCR-CD3 interaction; TAMRA-labeled TCR probe fluorescence, biochemical; inhibition, % at 9.4 µM; 0.37% of 360,000 active; AID 651800; in the data active = inhibition above about 19%;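 also: recombinant mutant TCR 2C K166C tagged with TAMRA read by polarization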
TDP2 absorb – blocks human TDP2 phosphodiesterase activity | 0.34% of 370,000 active | inhibition, % at 12.8 µM | recombinant TDP2, T5PNP hydrolysis, p-nitrophenol absorbance 415 nm | AID 720702;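 active = inhibition above the mean of all tested compounds plus 3 SD, set per campaign, cut at about 25% in these data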
Target sequence (O95551 whole entry, looked up): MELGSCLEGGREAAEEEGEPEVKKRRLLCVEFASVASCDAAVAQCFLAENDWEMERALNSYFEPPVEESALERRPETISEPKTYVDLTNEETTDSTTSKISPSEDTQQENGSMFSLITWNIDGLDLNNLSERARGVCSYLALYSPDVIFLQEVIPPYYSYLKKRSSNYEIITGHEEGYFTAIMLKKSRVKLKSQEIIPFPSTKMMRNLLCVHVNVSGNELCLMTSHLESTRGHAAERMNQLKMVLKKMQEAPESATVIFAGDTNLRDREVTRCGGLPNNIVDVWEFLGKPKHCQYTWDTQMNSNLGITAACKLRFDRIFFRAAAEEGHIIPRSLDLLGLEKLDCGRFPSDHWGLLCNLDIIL
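Evaluation: % inhibition relative to enzyme-containing and enzyme-free wells. Material: recombinant human TDP2. Benchmarks: enzyme-free and DMSO wells. Timing: enzyme reaction with compound for 2 h at 37 °C. Compound dosing: 12.8 µM only. Measured by: p-Nitrophenol epi absorbance. Reagent: T5PNP substrate at 5 mM, a TopII-DNA adduct mimic. Replication: single well per compound.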
SIAE inh – human SIAE inhibition, primary screen; SIAE FP-Rh probe binding, fluorescence polarization; inhibition, % at 9.66 µM; 0.69% of 370,000 active; AID 1053197;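 active = inhibition above a cutoff: mean of compounds within the control limits plus 3 SD of those, cut at about 17% in these data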
mABHD4 FP – inhibits mouse alpha/beta hydrolase domain 4 | AID 720543 | 0.54% of 370,000 active | inhibition, % at 8.92 µM | purified mABHD4, FP-Rh probe fluorescence polarization | Q8VD66;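 active = inhibition exceeding the mean over every tested compound plus 3 SD, cut at about 30% in these data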
Target sequence (Q8VD66 whole entry, looked up, the tested form may be a part): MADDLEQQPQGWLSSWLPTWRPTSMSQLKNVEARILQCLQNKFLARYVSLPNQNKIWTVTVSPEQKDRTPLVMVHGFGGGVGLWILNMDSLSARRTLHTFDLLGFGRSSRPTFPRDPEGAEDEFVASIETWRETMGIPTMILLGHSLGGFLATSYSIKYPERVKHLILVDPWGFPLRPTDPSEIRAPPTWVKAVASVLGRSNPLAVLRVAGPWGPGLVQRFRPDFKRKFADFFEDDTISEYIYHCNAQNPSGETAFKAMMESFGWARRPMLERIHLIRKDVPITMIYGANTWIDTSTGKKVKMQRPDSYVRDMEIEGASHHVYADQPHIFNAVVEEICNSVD
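System: mouse ABHD4 enzyme, wild type / Medium: HEPES pH 7.0, NaCl, Pluronic buffer / Reagent: FP-Rh activity-based fluorescent probe / Control set: S159A mutant high control, sample median low control / Detection: fluorescence polarization with parallel and perpendicular emission, 525/598 nm / Schedule: 45 min + 60 min at 25 °C / Compound dosing: 8.92 µM, single dose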
HTRA1 inhibitor – blocks human HTRA1 serine peptidase; Q92743; recombinant HTRA1, FP-rhodamine activity-based probe, fluorescence polarization; inhibition, % at 5.96 µM; 0.5% of 340,000 active; AID 504803; in the data active = inhibition above about 36%
PAD4 FP inh – PAD4 (human) enzyme inhibition; recombinant PAD4, RCA probe fluorescence polarization; AID 485272; Q9UM07; inhibition, % at 6.36 µM; 0.41% of 330,000 active;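 active = percent inhibition above a cutoff equal to the mean of all tested compounds plus 3 SD, cut at about 15% in these data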
HTRA1 inh conf – HTRA1 (human) inhibition, confirmation. shares compounds with HTRA1 inhibitor. recombinant HTRA1, FP-rhodamine activity-based probe, fluorescence polarization. inhibition, % at 5.96 µM. 66% of 1,600 active. AID 540248;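 active = mean inhibition over three repeats above a set limit taken from the earlier primary screen, cut at about 37% in these data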;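 also: inhibitors block probe binding so polarization drops and inhibition rises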
Numbers stand for hits; 0 = inactive; - = no result shown.

SMILES | TCR-CD3 inh | TDP2 absorb | SIAE inh | mABHD4 FP | HTRA1 inhibitor | PAD4 FP inh | HTRA1 inh conf
O=C(NC1CC1)c1ccc2sc([C@@H]3O[C@H](CO)[C@H](O)[C@H](O)[C@H]3O)nc2c1 | 0 | 0 | 0 | 0 | - | - | -
N#Cc1cc(N2CCCCC2)c([N+](=O)[O-])cc1C#N | 0 | 0 | 0 | 0 | 0 | 0 | -
N#CC1=C(N)N(c2ccc(Br)cc2)C2=C(C(=O)CCC2)C1c1cccnc1 (centres undefined) | 0 | 0 | 0 | 0 | 46 | 0 | 0
O=C1CCn2c1c(O)c1ccccc1c2=O | 0 | 0 | 0 | 0 | 0 | - | -
Cc1ccccc1-c1ccc(Nc2ccc(N3CCOCC3)cc2)nn1 | - | - | - | - | 45 | 0 | 54
CCCCN1C(=O)Cc2c1nc(N)c1c(N)nc(N(CCC)CCC)c(C#N)c21 | 0 | 0 | 0 | 0 | 0 | 0 | -
O=C(CSc1ccccc1)NC1CCCCN(Cc2cccc(Cl)c2)C1=O (centres undefined) | - | 0 | 0 | 0 | - | - | -
Oc1cccc2ccc(/C=C/c3ccccc3Cl)nc12 | 0 | 0 | 0 | 0 | 46 | 0 | 57
COc1ccc(/C(C)=N/Nc2cccc(C(=O)O)c2)cc1OC | 0 | 0 | 0 | 0 | 0 | 0 | -
COc1ccc(C(=O)C2(C(=O)Nc3cc(C)cc(C)c3)CC(c3ccccc3C(F)(F)F)=NO2)cc1 (centres undefined) | - | 0 | 0 | 0 | - | - | -
CC(=O)c1c2c3c(cccc3n(C)c1=O)C(=O)c1ccccc1-2 | - | - | - | - | - | 0 | -
Cn1cc(C2(c3c[nH]c4ccccc34)CCN(C(=O)OC(C)(C)C)CC2)c2ccccc21 | - | 0 | 0 | 0 | - | - | -
COc1ccc(-c2c[n+]3c4n2CCCCC4=C(c2ccc(Br)cc2)C3)cc1 | 0 | 0 | 0 | 0 | 52 | 0 | 0
COC(=O)CCC(=O)OC1(C)C(=O)C2=CN(CCCOC(C)C)C(c3ccc(OC)cc3)=CC2=C(Br)C1=O (centres undefined) | - | - | - | - | 39 | 0 | 50
Cc1ccc(Nc2c(-c3ccccn3)nc3ccc(C)cn23)cc1 | 0 | 0 | 0 | 0 | 55 | 0 | 58
COC(=O)CCC(=O)OC1(C)C(=O)C2=CN(CC3CC3)C(c3ccc(OC)cc3)=CC2=C(Br)C1=O (centres undefined) | - | - | - | - | 50 | 0 | 46
Cc1cc(=O)[nH]c(N=N/C(=N/Nc2ccc(O)cc2)c2ccccc2)n1 | 0 | 0 | 0 | 0 | 0 | 0 | -
CN1C(=O)CC(Nc2cccc3cccc(N)c23)C1=O (centres undefined) | - | - | - | - | 39 | 0 | 0
Cc1ccccc1C(C)NS(=O)(=O)c1ccc2c(c1)OCCO2 (centres undefined) | 0 | 0 | 0 | 0 | 40 | 0 | 0
Cc1cccc(OCC(=O)NC(=S)N2CCCc3ccccc32)c1 | 0 | 0 | 0 | 0 | 48 | 0 | 0
O=C(O)C1OC(Oc2cc3oc(-c4ccccc4)cc(=O)c3c(O)c2O)C(O)C(O)C1O (centres undefined) | 0 | 0 | 0 | 0 | 45 | 0 | 43
O=C(C[n+]1ccc(CCSc2ccc(F)cc2)cc1)c1ccccc1 | - | - | - | - | 37 | 0 | 60
O=C1C2CCCCN2C(=O)N1CCCN1CCN(c2ccc(F)cc2)CC1 (centres undefined) | - | - | - | - | 0 | 0 | -
Cc1cc(-c2csc(N)n2)c(C)n1CCC(C)C | 0 | 0 | 0 | 0 | 53 | 0 | 63
Cc1ccn2c(Nc3ccc4c(c3)OCO4)c(-c3ccccn3)nc2c1 | 0 | 0 | 25 | 0 | 64 | 0 | 75
SMILES | TCR-CD3 inh | TDP2 absorb | SIAE inh | mABHD4 FP | HTRA1 inhibitor | PAD4 FP inh | HTRA1 inh conf
COC(=O)CCC(=O)OC1(C)C(=O)C2=CN(c3ccccc3)C(c3ccc(OC)cc3)=CC2=C(Br)C1=O (centres undefined) | 0 | 0 | 0 | 0 | 47 | 0 | 48
CC1CC(C)CN(C(=O)c2ccc3c(c2NCCO)C(=O)c2ccccc2C3=O)C1 (centres undefined) | 0 | 0 | 0 | 0 | 41 | 0 | 53
Cc1cc(C)c2c(c1)NC(C(=O)O)C1CC=CC21 (centres undefined) | 29 | 0 | 20 | 56 | 74 | 0 | 70
CCCCC(=O)Nc1nc(C)c(-c2csc(Nc3cc(Cl)ccc3OC)n2)s1 | 0 | 0 | 0 | 0 | 0 | 0 | -
CNc1ccc(Br)cc(C(=O)/C=C/c2ccc(OC)cc2)c1=O | 0 | 0 | 0 | 41 | 45 | 0 | 0
COc1ccc(CNC(=S)OC2CCC23CCC(c2ccccc2)CC3)cc1 (centres undefined) | - | 0 | 0 | 0 | - | - | -
N#Cc1ccc[n+](CC(=O)c2ccc(Cl)cc2)c1 | 0 | 0 | 0 | 0 | 0 | 0 | -
O=C1CC(/C=C/c2ccco2)=Nc2ccccc2N1 | - | - | - | - | 43 | 0 | 0
CCOc1ccc(CCNS(=O)(=O)c2c(C)nc3sccn3c2=O)cc1OCC | 0 | 0 | 0 | 0 | - | - | -
Cc1c(C(=O)N2CCCCC2)c(S(=O)(=O)N2CCN(c3ccc(F)cc3)CC2)c(C)n1C | 0 | 0 | 0 | 0 | 0 | 0 | -
CNc1cccnc1C=NNC(N)=S | 0 | 0 | 0 | 0 | 0 | - | -
O=C(Oc1c(Cl)cc(Cl)c2cccnc12)c1cccc([N+](=O)[O-])c1 | - | - | - | - | 55 | 0 | 40
CCOc1ccc2c(ccc(/C=C/c3cc(C)c4cccnc4c3O)[n+]2C)c1 | - | - | - | - | 64 | - | 90
COCCNC(=S)N1CCC2CC1c1cc(-c3ccc4c(c3)OCO4)ccc12 (centres undefined) | 0 | 0 | 0 | 0 | - | - | -
CC1=C(SCc2ccccc2)C(=O)c2ccccc2C1=O | 0 | 51 | 0 | 70 | 42 | - | 36
Cc1ccc(O)c(NC(=O)CSc2n[nH]c(-c3ccccc3)n2)c1 | 0 | 0 | 0 | 0 | 0 | 0 | -
O=C(/C=C/c1ccc(O)c(O)c1)OCCc1ccccc1 | 0 | 0 | 0 | 0 | 64 | 0 | 71
c1ccc(CNc2ccc(N3CCOCC3)cc2)cc1 | 0 | 0 | 0 | 0 | 52 | 0 | 0
N=C1CCC(=N)c2c1c(O)c1ccccc1c2O | - | - | - | - | 88 | 43 | 110
CC(C)(C)c1cc(C(=O)N/N=C/c2ccccc2O)n(-c2ccccc2)n1 | 0 | 0 | 0 | 0 | 37 | 0 | 51
CC(OC(=O)C1=COCCO1)C(=O)c1ccc(C(C)(C)C)cc1 (centres undefined) | 0 | 0 | 0 | 0 | 0 | - | -
CC(=O)Nc1ccccc1C(=O)C(=O)Nc1ccccc1 | 0 | 0 | 0 | 0 | 0 | 0 | -
COC(=O)CCC(=O)OC1(C)C(=O)C2=CN(C3CC3)C(c3ccc(OC)cc3)=CC2=C(Br)C1=O (centres undefined) | 0 | 0 | 0 | 0 | 0 | 0 | -
O=C1CCCC2=C1C(c1ccc(O)c(O)c1)Nc1ccc3ncccc3c12 (centres undefined) | 0 | 0 | 0 | 0 | 40 | 0 | 67
Nc1c(S(=O)(=O)O)cc(NC(=O)c2ccccc2)c2c1C(=O)c1ccccc1C2=O | - | - | - | - | 55 | 0 | 72
O=C(COc1ccccc1C(=O)N/N=C\c1ccc(O)c(O)c1)N/N=C/c1ccc(O)c(O)c1 | - | - | - | - | 47 | 0 | 59
CC1(C)CC2(CC(c3ccccc3F)c3ccc(O)c(O)c3O2)NC(=S)N1 (centres undefined) | 0 | 0 | 0 | 0 | 61 | 0 | 58
C[C@@H]1C[C@H]2O[C@@H]2/C=C\C=C\C(=O)Cc2cc(O)cc(O)c2C(=O)O1 | - | 0 | 0 | 0 | - | - | -
c1coc(-c2nc3ccccc3nc2-c2ccco2)c1 | 34 | 28 | 25 | 62 | 52 | 0 | 0
